≈ marks a conversion by molar mass, not a printed value.
How the values were obtained:
Escherichia coli = assay: Antibacterial activity against permeabilizing agent polymyxin B-treated Escherichia coli ATCC 25922 after 18 hrs by liquid dilution method; type: functional; conditions: ATCC 25922, 18 h
Procedure, shortened: (§1)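 Broth microdilution MIC. Compounds 2-fold serially diluted in cation-adjusted Mueller–Hinton broth. Bacteria grown to 10^8 cfu/mL, then inoculated at a final 5 × 10^5 cells/mL. Incubated 37 °C, 18 h. MIC taken as the lowest concentration giving no visible growth. E. coli ATCC25922 was tested in the presence of polymyxin B as permeabilizing agent.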

Staphylococcus aureus [1] = assay: Antibacterial activity against methicillin-resistant Staphylococcus aureus USA300 after 18 hrs by liquid dilution method; type: functional; conditions: USA300, 18 h
[2] = tested on: Staphylococcus epidermidis; assay: Antibacterial activity against Staphylococcus epidermidis RP62A after 18 hrs by liquid dilution method; type: functional; procedure, shortened: as §1
Staphylococcus aureus [3] = assay: Antibacterial activity against Staphylococcus aureus 8325 after 18 hrs by liquid dilution method; type: functional; conditions: Staphylococcus aureus, 8325, 18 h; procedure, shortened: as §1
Signal peptidase I = Signal peptidase I (Escherichia coli K-12, UniProt P00803); assay: Inhibition of Escherichia coli signal peptidase
Signal peptidase I, sequence (P00803 whole entry): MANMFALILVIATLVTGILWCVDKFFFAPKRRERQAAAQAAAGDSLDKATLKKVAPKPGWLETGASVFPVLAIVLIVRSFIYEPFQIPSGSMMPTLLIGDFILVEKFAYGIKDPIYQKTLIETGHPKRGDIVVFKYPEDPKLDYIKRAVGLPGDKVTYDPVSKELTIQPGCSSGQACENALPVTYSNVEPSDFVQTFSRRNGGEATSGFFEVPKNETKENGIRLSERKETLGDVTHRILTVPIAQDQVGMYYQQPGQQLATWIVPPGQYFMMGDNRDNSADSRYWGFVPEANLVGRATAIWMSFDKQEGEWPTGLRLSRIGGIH

`CC(C)C(=O)O[C@H](C)[C@H]1C(=O)N2C(C(=O)OCc3ccc([N+](=O)[O-])cc3)=CS[C@@H]12` gave an MIC (Escherichia coli) of over 200 µg/mL, an MIC (Staphylococcus aureus [1]) of over 200 µg/mL and an MIC [2] of 50 µg/mL (≈ 119 µM). For the same molecule, the MIC (Staphylococcus aureus [3]) was over 200 µg/mL.

Work on `CC(C)NC(=O)O[C@H](C)[C@H]1C(=O)N2C(C(=O)OCc3ccc([N+](=O)[O-])cc3)=CS[C@@H]12` yielded an MIC (Escherichia coli) of over 200 µg/mL, an MIC (Staphylococcus aureus [1]) of 100 µg/mL (≈ 230 µM) and an MIC [2] of 100 µg/mL (≈ 230 µM). The MIC (Staphylococcus aureus [3]) was over 200 µg/mL.

`CCC(=O)O[C@H](C)[C@H]1C(=O)N2C(C(=O)OCc3ccc([N+](=O)[O-])cc3)=CS[C@@H]12` was tested, and the MIC (Escherichia coli) was over 200 µg/mL, the MIC (Staphylococcus aureus [1]) was over 200 µg/mL and the MIC [2] was 100 µg/mL (≈ 246 µM). It also gave an MIC (Staphylococcus aureus [3]) of over 200 µg/mL.

`CC[C@H](C)[C@H](NC(C)=O)C(=O)O[C@H](C)[C@H]1C(=O)N2C(C(=O)OCc3ccc([N+](=O)[O-])cc3)=CS[C@@H]12` showed an MIC (Escherichia coli) of over 200 µg/mL, an MIC (Staphylococcus aureus [1]) of over 200 µg/mL and an MIC [2] of over 200 µg/mL. The MIC (Staphylococcus aureus [3]) was over 200 µg/mL.

Work on `CC(=O)N[C@@H](C)C(=O)O[C@H](C)[C@H]1C(=O)N2C(C(=O)OCc3ccc([N+](=O)[O-])cc3)=CS[C@@H]12` yielded an MIC (Escherichia coli) of over 200 µg/mL, an MIC (Staphylococcus aureus [1]) of over 200 µg/mL and an MIC [2] of over 200 µg/mL. For the same molecule, the MIC (Staphylococcus aureus [3]) was over 200 µg/mL.

With `COCCOCO[C@H](C)[C@H]1C(=O)N2C(C(=O)OCc3ccc([N+](=O)[O-])cc3)=CS[C@@H]12` the MIC (Escherichia coli) was over 200 µg/mL, the MIC (Staphylococcus aureus [1]) was over 200 µg/mL and the MIC [2] was 100 µg/mL (≈ 228 µM). It also gave an MIC (Staphylococcus aureus [3]) of 200 µg/mL (≈ 456 µM).

`CC(=O)O[C@H](C)[C@H]1C(=O)N2C(C(=O)OCc3ccc([N+](=O)[O-])cc3)=CS[C@@H]12` gave an MIC (Escherichia coli) of over 200 µg/mL, an MIC (Staphylococcus aureus [1]) of over 200 µg/mL and an MIC [2] of 100 µg/mL (≈ 255 µM). The MIC (Staphylococcus aureus [3]) was over 200 µg/mL.

`CCNC(=O)O[C@H](C)[C@H]1C(=O)N2C(C(=O)OCc3ccc([N+](=O)[O-])cc3)=CS[C@@H]12` was tested, and the MIC (Escherichia coli) was over 200 µg/mL, the MIC (Staphylococcus aureus [1]) was 100 µg/mL (≈ 237 µM) and the MIC [2] was 100 µg/mL (≈ 237 µM). For the same molecule, the MIC (Staphylococcus aureus [3]) was over 200 µg/mL.

For `C[C@@H](O)[C@H]1C(=O)N2C(C(=O)OCc3ccc([N+](=O)[O-])cc3)=CS[C@@H]12`, the MIC (Escherichia coli) was over 200 µg/mL, the MIC (Staphylococcus aureus [1]) was over 200 µg/mL and the MIC [2] was 50 µg/mL (≈ 143 µM). It also gave an MIC (Staphylococcus aureus [3]) of 200 µg/mL (≈ 571 µM).

`COCO[C@H](C)[C@H]1C(=O)N2C(C(=O)OCc3ccc([N+](=O)[O-])cc3)=CS[C@@H]12` gave an MIC (Escherichia coli) of over 200 µg/mL, an MIC (Staphylococcus aureus [1]) of over 200 µg/mL and an MIC [2] of 50 µg/mL (≈ 127 µM). The MIC (Staphylococcus aureus [3]) was over 200 µg/mL.

`CCOCO[C@H](C)[C@H]1C(=O)N2C(C(=O)OCc3ccc([N+](=O)[O-])cc3)=CS[C@@H]12` gave an MIC (Escherichia coli) of over 200 µg/mL, an MIC (Staphylococcus aureus [1]) of over 200 µg/mL and an MIC [2] of 50 µg/mL (≈ 122 µM). It also gave an MIC (Staphylococcus aureus [3]) of over 200 µg/mL.

In the case of `C[C@@H](O)[C@H]1C(=O)N2C(C(=O)O)=CS[C@@H]12`, the IC50 (Signal peptidase I) is reported as 180 nM.

For `CC(=O)NCC(=O)O[C@H](C)[C@H]1C(=O)N2C(C(=O)OCc3ccc([N+](=O)[O-])cc3)=CS[C@@H]12`, the MIC (Escherichia coli) was over 200 µg/mL, the MIC (Staphylococcus aureus [1]) was over 200 µg/mL and the MIC [2] was over 200 µg/mL. For the same molecule, the MIC (Staphylococcus aureus [3]) was over 200 µg/mL.

`CCCC(=O)O[C@H](C)[C@H]1C(=O)N2C(C(=O)OCc3ccc([N+](=O)[O-])cc3)=CS[C@@H]12` showed an MIC (Escherichia coli) of over 200 µg/mL, an MIC (Staphylococcus aureus [1]) of over 200 µg/mL and an MIC [2] of 100 µg/mL (≈ 238 µM). For the same molecule, the MIC (Staphylococcus aureus [3]) was over 200 µg/mL.

Molecule `CC(=O)N[C@H](C(=O)O[C@H](C)[C@H]1C(=O)N2C(C(=O)OCc3ccc([N+](=O)[O-])cc3)=CS[C@@H]12)C(C)C` has an MIC (Escherichia coli) of over 200 µg/mL, an MIC (Staphylococcus aureus [1]) of over 200 µg/mL and an MIC [2] of over 200 µg/mL. For the same molecule, the MIC (Staphylococcus aureus [3]) was over 200 µg/mL.

`CC(C)CC(=O)O[C@H](C)[C@H]1C(=O)N2C(C(=O)OCc3ccc([N+](=O)[O-])cc3)=CS[C@@H]12` showed an MIC (Escherichia coli) of over 200 µg/mL, an MIC (Staphylococcus aureus [1]) of over 200 µg/mL and an MIC [2] of 100 µg/mL (≈ 230 µM). It also gave an MIC (Staphylococcus aureus [3]) of over 200 µg/mL.

From ChEMBL document CHEMBL1151920, “Synthesis and biological evaluation of penem inhibitors of bacterial signal peptidase” (Bioorg Med Chem Lett, 2009)
